According to ChEMBL document CHEMBL1157786, “Investigation of the bioactive conformation of histamine H3 receptor antagonists by the cyclopropylic strain-based conformational restriction strategy” (J Med Chem, 2010):
Active and inactive are the calls of the source. No cut-off for these calls is given here.

Tests used:
Histamine H3 receptor [1] = target: T1, Histamine H3 receptor (Homo sapiens, UniProt Q9Y5N1); test: Displacement of [3H]N-alpha-methyl-histamine from human histamine H3 receptor expressed in human HEK293-EBNA cells; format: cell-based
T1 sequence (Q9Y5N1 whole entry): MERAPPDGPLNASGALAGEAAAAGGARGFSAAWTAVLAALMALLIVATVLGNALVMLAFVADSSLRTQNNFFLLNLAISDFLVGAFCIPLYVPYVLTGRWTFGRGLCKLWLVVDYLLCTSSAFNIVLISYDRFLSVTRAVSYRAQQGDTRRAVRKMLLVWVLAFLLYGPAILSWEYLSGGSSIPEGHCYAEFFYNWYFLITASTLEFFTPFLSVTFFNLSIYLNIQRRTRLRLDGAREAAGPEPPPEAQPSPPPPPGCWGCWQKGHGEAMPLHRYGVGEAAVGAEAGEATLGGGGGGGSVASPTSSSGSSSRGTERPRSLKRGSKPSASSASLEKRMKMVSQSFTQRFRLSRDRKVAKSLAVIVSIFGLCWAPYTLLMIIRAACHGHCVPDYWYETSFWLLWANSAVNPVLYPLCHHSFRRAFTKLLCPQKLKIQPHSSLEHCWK

Histamine H3 receptor [2] = target: T1, Histamine H3 receptor; test: Antagonist activity at human histamine H3 receptor expressed in human HEK293-EBNA cells assessed as inhibition of histamine-induced response at 100 uM by luciferase reporter gene assay; format: functional, cell-based
Histamine H3 receptor [3] = target: T1, Histamine H3 receptor; test: Agonist activity at human histamine H3 receptor expressed in human HEK293-EBNA cells by luciferase reporter gene assay; format: functional, cell-based
Summary of the method: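 Human H3 receptor expressed individually in 293-EBNA cells; compounds tested for agonism at 10^-5 M in a luciferase reporter gene assay.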

CC[C@H](CNCc1ccc(Cl)cc1)[C@H]1C[C@@H]1c1cnc[nH]1
Ki (Histamine H3 receptor [1]): 0.063 µM

CC[C@H](CNCc1ccc(Cl)cc1)[C@@H]1C[C@H]1c1cnc[nH]1
Ki (Histamine H3 receptor [1]): 0.129 µM

Clc1ccc(CNCC[C@H]2C[C@@H]2c2c[nH]cn2)cc1
Ki (Histamine H3 receptor [1]): 0.0036 µM | inhibition (Histamine H3 receptor [2]): 100%

CC[C@H](CNCc1ccc(Cl)cc1)[C@H]1C[C@@H]1c1c[nH]cn1
inhibition (Histamine H3 receptor [2]): 96% | Activity (Histamine H3 receptor [3]): inactive

Clc1ccc(CNCC[C@@H]2C[C@H]2c2c[nH]cn2)cc1
Ki (Histamine H3 receptor [1]): 0.0084 µM | inhibition (Histamine H3 receptor [2]): 100%

CC[C@@H](CNCc1ccc(Cl)cc1)[C@H]1C[C@@H]1c1c[nH]cn1
Ki (Histamine H3 receptor [1]): 0.0067 µM | inhibition (Histamine H3 receptor [2]): 88% | Activity (Histamine H3 receptor [3]): inactive

CC[C@@H](CNCc1ccc(Cl)cc1)[C@@H]1C[C@H]1c1c[nH]cn1
Ki (Histamine H3 receptor [1]): 0.0198 µM | inhibition (Histamine H3 receptor [2]): 95% | Activity (Histamine H3 receptor [3]): inactive

CC[C@H](CNCc1ccc(Cl)cc1)[C@@H]1C[C@H]1c1c[nH]cn1
inhibition (Histamine H3 receptor [2]): 73% | Activity (Histamine H3 receptor [3]): inactive
